# Measurements: ChEMBL document CHEMBL4325904 (Eur J Med Chem, 2019)
# Active and inactive are the calls of the source. The calls are words filed in the database; no cut-off is given here.
# Experiments:
# Kasumi 1 = assay: Potency index, ratio of scriptaid IC50 to test compound IC50 for human Kasumi-1 cells; format: functional
# Histone deacetylase 7 = target: T1, Histone deacetylase 7 (Homo sapiens, UniProt Q8WUI4); assay: Inhibition of recombinant N-terminal GST-tagged human HDAC7 (518 to 991 residues) expressed in Baculovirus infected insect cells using Boc-K(Ac)-AMC as substrate by fluorimetric assay
# T1 sequence (Q8WUI4 whole entry): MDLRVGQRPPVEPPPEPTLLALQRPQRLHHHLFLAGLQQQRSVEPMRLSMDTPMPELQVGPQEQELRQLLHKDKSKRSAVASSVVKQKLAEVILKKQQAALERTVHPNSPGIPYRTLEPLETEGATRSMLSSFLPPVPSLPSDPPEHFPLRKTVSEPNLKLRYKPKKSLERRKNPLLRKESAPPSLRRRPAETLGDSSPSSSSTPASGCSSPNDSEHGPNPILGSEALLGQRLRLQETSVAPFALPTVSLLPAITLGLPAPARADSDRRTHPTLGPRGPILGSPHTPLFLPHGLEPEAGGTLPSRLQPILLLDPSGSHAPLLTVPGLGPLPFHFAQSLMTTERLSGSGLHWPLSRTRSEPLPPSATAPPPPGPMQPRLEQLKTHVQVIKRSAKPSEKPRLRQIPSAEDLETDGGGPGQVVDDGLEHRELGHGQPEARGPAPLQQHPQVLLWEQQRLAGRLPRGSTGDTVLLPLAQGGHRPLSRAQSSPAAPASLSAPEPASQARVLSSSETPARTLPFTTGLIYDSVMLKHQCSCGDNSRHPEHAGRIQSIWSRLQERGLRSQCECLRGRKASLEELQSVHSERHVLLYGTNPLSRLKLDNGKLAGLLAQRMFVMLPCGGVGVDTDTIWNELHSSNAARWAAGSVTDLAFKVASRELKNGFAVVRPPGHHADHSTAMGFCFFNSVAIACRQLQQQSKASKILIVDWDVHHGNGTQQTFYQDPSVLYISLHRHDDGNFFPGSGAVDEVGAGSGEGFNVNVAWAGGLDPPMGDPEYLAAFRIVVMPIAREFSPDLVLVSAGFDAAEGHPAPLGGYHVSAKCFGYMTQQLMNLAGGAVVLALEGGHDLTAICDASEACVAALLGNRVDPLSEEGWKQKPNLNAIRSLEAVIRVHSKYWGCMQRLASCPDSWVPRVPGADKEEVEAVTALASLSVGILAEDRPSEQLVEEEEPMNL
# A549 = assay: Induction of morphological changes in human A549 cells assessed as increase in protrusions of the membrane at 10 uM after 20 mins by naphthalimide/Lysotracker Deep Red dye-based inverted light fluorescence confocal microscopic analysis; format: functional, cell-based
# Method in brief: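 A549 cells exposed to compound at 10 µM for 20 minutes, then imaged by confocal microscopy (λex 405 nm, λem 460–560 nm); membrane protrusions (blebbing) recorded.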
IC50 (Histone deacetylase 7) [µM],SMILES,Ratio IC50 (Kasumi 1),Activity (A549)
9.4,CCCNc1ccc2c3c(cccc13)C(=O)N(CCCCCC(=O)NO)C2=O,5,–
3.2,O=C(CCCCCN1C(=O)c2cccc3c(NCc4ccccc4)ccc(c23)C1=O)NO,–,Active
